Results published in ChEMBL document CHEMBL5233202, “Metabolically stable apelin-analogues, incorporating cyclohexylalanine and homoarginine, as potent apelin receptor activators” (RSC Med Chem, 2021).
Non-standard residues stand in square brackets, D forms with d. Residues, ends and D or L forms follow the SMILES beside them. Phe(4-Br) = N[C@@H](Cc1ccc(Br)cc1)C(=O)O; NMeCha = CN[C@@H](CC1CCCCC1)C(=O)O; hArg = N=C(N)NCCCC[C@H](N)C(=O)O; Nle = CCCC[C@H](N)C(=O)O; Aib = CC(C)(N)C(=O)O

Columns and labels:
Mus musculus [1] = assay: Hypotensive effect in anesthetized wild type mouse assessed as total time duration of hypotensive effect at 1.4 uM/Kg, iv administered via right jugular vein measured for 60 mins; type: functional; settings: 1 h
How it was run: (§1)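 Anesthetized mice received peptide at 1.4 μM kg−1 body weight, or equal-volume saline, by injection into the right jugular vein (n = 3). HR, MABP, SBP and DBP were recorded from blood pressure traces and reported as mean ± S.E.M.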

Apelin receptor [2] = molecular target: T1, Apelin receptor (Homo sapiens, UniProt P35414); assay: Activation of recombinant human APJ receptor expressed in rat Chem-5 cells assessed as increase in Ca2+ mobilization by FLIPR Calcium 6-QF fluorescent dye based assay; type: cell-based
T1 sequence (P35414 whole entry): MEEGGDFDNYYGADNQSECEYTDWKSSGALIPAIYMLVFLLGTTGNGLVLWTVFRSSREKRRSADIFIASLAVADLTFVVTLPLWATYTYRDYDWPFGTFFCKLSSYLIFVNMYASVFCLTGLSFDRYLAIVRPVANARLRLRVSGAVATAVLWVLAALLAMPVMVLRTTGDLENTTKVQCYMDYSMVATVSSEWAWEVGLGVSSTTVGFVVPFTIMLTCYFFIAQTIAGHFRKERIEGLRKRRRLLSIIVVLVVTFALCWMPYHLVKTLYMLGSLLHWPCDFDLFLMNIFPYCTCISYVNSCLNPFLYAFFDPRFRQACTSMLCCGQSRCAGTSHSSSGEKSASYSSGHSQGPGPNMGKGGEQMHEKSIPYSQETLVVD
How it was run: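 Frozen Chem-5 cells stably expressing human APJ, thawed per supplier protocol, loaded 1 h with Calcium 6-QF dye in HBSS/20 mM HEPES/0.2% DMSO/2.5 mM probenecid, pH 7.6. Cells washed three times and rested 10 min, then read on FLIPR. Agonist response taken as maximum fluorescence change over baseline. pEC50 from four-parameter logistic fit; triplicates.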

[3] = Stability in human plasma assessed as half life at 1 mM measured for 24 hrs by LC-MS analysis; type: ADME, cell-free
How it was run: (§2)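 Plasma (20 μL, human or murine) prewarmed to 37 °C, then 5 μL of 1 mM peptide added and incubated at 37 °C. Samples quenched at 1, 3, 6 and 24 h with 6 M GuHCl/80% ACN and Dans-YVG internal standard, centrifuged, solid-phase extracted and analyzed by LC-MS. Peptide/standard peak-area ratio normalized to 0 h; triplicates.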

[4] = Protein binding in pooled human plasma at 100 uM incubated for 3 hrs by equilibrium dialysis method; type: ADME, cell-free; settings: read-out: PPB (converted)
How it was run: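 Equilibrium dialysis. DMSO stock (1 mM) diluted to 100 μM final in 55% pooled human plasma stabilized with EDTA and MLN-4760, dialyzed against PBS pH 7.4 at 37 °C, 120 rpm, 3 h. Retentate diluted with PBS and dialysate with plasma, then quenched with 10% TFA/acetonitrile. Dans-YVG internal standard added, centrifuged, LC-MS.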

Neprilysin [5] = molecular target: T2, Neprilysin (Homo sapiens, UniProt P08473); assay: Proteolytic stability assessed as recombinant human NEP-mediated compound degradation by measuring half life incubated for 24 hrs by LC-MS analysis; type: ADME; settings: 24 h
Mus musculus [6] = assay: Hypotensive effect in anesthetized wild type mouse assessed as change in mean arterial blood pressure at 1.4 uM/Kg, iv administered via right jugular vein measured for 60 mins; type: functional; settings: 1 h; how it was run: as §1
Apelin receptor [7] = molecular target: T3, Apelin receptor (Rattus norvegicus, UniProt Q9JHG3); assay: Displacement of [125I]-pyr-1-apelin-13 from EGFP tagged rat apelin receptor expressed in CHO cell membrane incubated for 3 hrs by gamma counter analysis; type: cell membranes
T3 sequence (Q9JHG3 whole entry): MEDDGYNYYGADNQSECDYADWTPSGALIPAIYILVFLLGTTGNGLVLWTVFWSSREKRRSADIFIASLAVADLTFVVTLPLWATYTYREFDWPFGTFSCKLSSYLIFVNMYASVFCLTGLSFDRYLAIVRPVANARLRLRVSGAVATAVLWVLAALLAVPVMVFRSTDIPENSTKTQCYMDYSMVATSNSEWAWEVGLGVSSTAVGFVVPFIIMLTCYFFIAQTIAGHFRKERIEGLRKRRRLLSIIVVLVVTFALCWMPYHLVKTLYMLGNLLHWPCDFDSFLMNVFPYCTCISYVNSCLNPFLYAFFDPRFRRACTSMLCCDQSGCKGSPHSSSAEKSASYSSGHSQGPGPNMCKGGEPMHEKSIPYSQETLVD
How it was run: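 Crude membranes (1 μg/assay) from CHO cells stably expressing wild-type rat APJ-EGFP, incubated 3 h at 20 °C with 0.2 nM [125I]-pyr-1-apelin-13 (Lys8 Bolton–Hunter monoiodinated) and competitor at various concentrations. Binding buffer: 50 mM HEPES, 5 mM MgCl2, 1% BSA, pH 7.5. Quenched with cold buffer, GF/C filtered and washed, gamma counted; triplicates.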

Neprilysin [8] = molecular target: T2, Neprilysin; assay: Proteolytic stability assessed as recombinant human NEP-mediated compound degradation incubated for 24 hrs by LC-MS analysis; type: ADME
How it was run: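 Recombinant human NEP diluted to 2 ng μL−1 in NEP-B buffer and preincubated 10 min at 37 °C. Peptide (1 mM aqueous solution) added and incubated at 37 °C. Aliquots taken at 0, 2, 10, 20 and 48 h, quenched and quantified by LC-MS; triplicate per time point.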

[9] = Stability in mouse plasma assessed as half life at 1 mM measured for 24 hrs by LC-MS analysis; type: ADME, cell-free; how it was run: as §2

T2 sequence (P08473 whole entry): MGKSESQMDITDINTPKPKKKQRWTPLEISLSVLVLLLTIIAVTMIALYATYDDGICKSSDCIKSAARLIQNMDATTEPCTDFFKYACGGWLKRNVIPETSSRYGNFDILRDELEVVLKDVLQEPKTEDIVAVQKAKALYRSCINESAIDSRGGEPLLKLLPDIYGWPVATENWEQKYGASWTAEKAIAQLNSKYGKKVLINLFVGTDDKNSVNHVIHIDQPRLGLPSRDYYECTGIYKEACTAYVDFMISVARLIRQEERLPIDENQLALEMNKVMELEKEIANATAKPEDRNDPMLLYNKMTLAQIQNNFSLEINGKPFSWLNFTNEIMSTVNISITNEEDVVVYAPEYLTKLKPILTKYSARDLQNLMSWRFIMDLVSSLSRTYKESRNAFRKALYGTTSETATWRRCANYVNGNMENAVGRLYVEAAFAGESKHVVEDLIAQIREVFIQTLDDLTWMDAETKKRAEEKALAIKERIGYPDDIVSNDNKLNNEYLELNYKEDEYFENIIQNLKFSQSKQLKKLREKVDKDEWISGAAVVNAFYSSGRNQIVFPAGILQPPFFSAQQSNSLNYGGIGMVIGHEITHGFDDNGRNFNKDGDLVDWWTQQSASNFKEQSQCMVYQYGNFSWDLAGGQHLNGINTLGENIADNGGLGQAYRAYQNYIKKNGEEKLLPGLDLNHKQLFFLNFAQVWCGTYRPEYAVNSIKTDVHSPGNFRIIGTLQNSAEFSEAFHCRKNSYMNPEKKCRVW

Compound | Time (Mus musculus [1]) [min] | EC50 (Apelin receptor [2]) [nM] | half-life at 1000 µM [3] [min] | fraction unbound at 3 h, 100 µM [4] | t1/2 (Neprilysin [5]) [min] | Activity (Mus musculus [6]) [mmHg] | Ki (Apelin receptor [7]) [nM] | Stability (Neprilysin [8]) | half-life at 1000 µM [9] [min]
CCCC[C@H](NC(=O)[C@@H]1CCCN1C(=O)CNC(=O)[C@H](CCCCN)NC(=O)[C@H](Cc1c[nH]cn1)NC(=O)[C@H](CO)NC(=O)[C@H](CC(C)C)NC(=O)[C@H](CCCNC(=N)N)NC(=O)[C@@H]1CCCN1C(=O)[C@H](CCCNC(=N)N)NC(=O)[C@H](CCC(N)=O)NC(=O)[C@H](CCCNC(=N)N)NC(=O)[C@H](CCCNC(=N)N)NC(=O)[C@H](Cc1ccccc1)NC(=O)[C@@H](N)CCCCN)C(=O)NC(C)(C)C(=O)N[C@@H](Cc1ccc(Br)cc1)C(=O)O (H-KFRRQRPRLSHKGP[Nle][Aib][Phe(4-Br)]-OH) | 33 | 4.27 | 54 | 0.43 | 657 | 10.24 |  |  | 
CCCC[C@H](NC(=O)[C@@H]1CCCN1C(=O)CNC(=O)[C@H](CCCCN)NC(=O)[C@H](Cc1c[nH]cn1)NC(=O)[C@H](CO)NC(=O)[C@H](CC1CCCCC1)N(C)C(=O)[C@H](CCCNC(=N)N)NC(=O)[C@@H]1CCCN1C(=O)[C@H](CCCNC(=N)N)NC(=O)[C@H](CCC(N)=O)NC(=O)[C@H](CCCNC(=N)N)NC(=O)[C@H](CCCNC(=N)N)NC(=O)[C@H](Cc1ccccc1)NC(=O)[C@@H](N)CCCCN)C(=O)NC(C)(C)C(=O)N[C@@H](Cc1ccc(Br)cc1)C(=O)O (H-KFRRQRPR[NMeCha]SHKGP[Nle][Aib][Phe(4-Br)]-OH) | 60 | 16.2 | 174 | 0.32 |  | 28.83 | 2 | Stable | 26.4
CCCC[C@H](NC(=O)[C@@H]1CCCN1C(=O)CNC(=O)[C@H](CCCCN)NC(=O)[C@H](Cc1c[nH]cn1)NC(=O)[C@H](CO)NC(=O)[C@H](CC1CCCCC1)N(C)C(=O)[C@H](CCCCNC(=N)N)NC(=O)[C@@H]1CCCN1C(=O)[C@H](CCCNC(=N)N)NC(=O)[C@H](CCC(N)=O)NC(=O)[C@H](CCCNC(=N)N)NC(=O)[C@H](CCCNC(=N)N)NC(=O)[C@H](Cc1ccccc1)NC(=O)[C@@H](N)CCCCN)C(=O)NC(C)(C)C(=O)N[C@@H](Cc1ccc(Br)cc1)C(=O)O (H-KFRRQRP[hArg][NMeCha]SHKGP[Nle][Aib][Phe(4-Br)]-OH) | 60 | 72.4 | 205 | 0.31 |  | 47.57 | 0.646 | Stable | 21.6
